Reference: ChEMBL document CHEMBL4017517, “Small Molecule Inhibitors Simultaneously Targeting Cancer Metabolism and Epigenetics: Discovery of Novel Nicotinamide Phosphoribosyltransferase (NAMPT) and Histone Deacetylase (HDAC) Dual Inhibitors” (J Med Chem, 2017)
The source made the active and inactive calls. The rule behind the calls is not given here.

Tests used:
[1] = target: Nicotinamide phosphoribosyltransferase (Homo sapiens, UniProt P43490); assay: Inhibition of human recombinant NAMPT using NAM as substrate preincubated for 5 mins followed by substrate addition measured after 15 mins by fluorescence assay
Nicotinamide phosphoribosyltransferase, sequence (P43490 whole entry): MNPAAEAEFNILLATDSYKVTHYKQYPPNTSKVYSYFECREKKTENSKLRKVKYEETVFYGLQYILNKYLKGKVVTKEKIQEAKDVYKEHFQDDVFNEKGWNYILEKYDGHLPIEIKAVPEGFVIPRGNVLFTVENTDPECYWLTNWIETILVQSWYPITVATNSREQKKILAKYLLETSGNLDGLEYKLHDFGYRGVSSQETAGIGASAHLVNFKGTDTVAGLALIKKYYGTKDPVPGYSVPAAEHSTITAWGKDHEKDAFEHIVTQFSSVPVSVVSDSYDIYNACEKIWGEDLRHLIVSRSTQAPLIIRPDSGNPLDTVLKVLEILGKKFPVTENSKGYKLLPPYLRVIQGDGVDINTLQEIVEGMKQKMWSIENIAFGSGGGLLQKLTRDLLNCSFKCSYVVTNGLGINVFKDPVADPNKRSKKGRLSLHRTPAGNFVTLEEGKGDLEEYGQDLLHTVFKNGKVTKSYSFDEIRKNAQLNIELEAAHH

HepG2 = assay: cells; type: functional, cell-based; conditions: Homo sapiens, HepG2, 72 h
Histone deacetylase 1 = Histone deacetylase 1 (Homo sapiens, UniProt Q13547); assay: Inhibition of human recombinant HDAC1 (1 to 482 residues) expressed in Baculovirus using Ac-Leu-Gly-Lys(Ac)-AMC as substrate preincubated for 5 mins followed by substrate addition measured after 30 mins by fluorescence assay
Histone deacetylase 1, sequence (Q13547 whole entry, the tested form may be a part): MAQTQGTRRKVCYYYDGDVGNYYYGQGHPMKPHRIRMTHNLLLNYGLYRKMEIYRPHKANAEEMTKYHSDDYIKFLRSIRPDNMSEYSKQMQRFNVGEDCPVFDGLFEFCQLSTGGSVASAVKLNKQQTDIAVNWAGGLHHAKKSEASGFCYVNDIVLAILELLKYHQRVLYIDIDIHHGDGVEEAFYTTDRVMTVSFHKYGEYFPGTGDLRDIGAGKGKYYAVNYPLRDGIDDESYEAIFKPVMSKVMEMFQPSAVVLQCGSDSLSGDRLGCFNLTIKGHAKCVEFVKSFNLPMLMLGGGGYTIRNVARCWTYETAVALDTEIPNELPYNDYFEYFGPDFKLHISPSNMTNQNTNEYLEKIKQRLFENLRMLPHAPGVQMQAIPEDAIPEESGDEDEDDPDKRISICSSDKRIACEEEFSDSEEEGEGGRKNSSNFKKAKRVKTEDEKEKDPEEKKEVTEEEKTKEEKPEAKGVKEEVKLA

HCT-116 [2] = assay: cells; type: functional, cell-based; conditions: Homo sapiens, HCT-116, 72 h
MDA-MB-231 = assay: cells; type: functional, cell-based; conditions: Homo sapiens, MDA-MB-231, 72 h
HCT-116 [3] = assay: Induction of apoptosis in human HCT116 cells assessed as early apoptotic cells at 5 uM after 72 hrs by Annexin V-FITC/propidium iodide staining-based flow cytometric analysis (reference value: 7.82%); type: functional
Outline: (§1)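 HCT116 cells seeded at 5×10^5 cells/mL in six-well plates, treated at 5 μM for 72 h alongside vehicle. Cells trypsinized, washed twice in cold PBS, and resuspended in 1× binding buffer. Stained with annexin V-FITC 15 min at room temperature, then PI 15 min in dark, then flow cytometry.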

HCT-116 [4] = assay: Induction of apoptosis in human HCT116 cells assessed as late apoptotic cells at 5 uM after 72 hrs by Annexin V-FITC/propidium iodide staining-based flow cytometric analysis (reference value: 3.33%); type: functional; outline: as §1
HCT-116 [5] = assay: Induction of apoptosis in human HCT116 cells assessed as necrotic cells at 5 uM after 72 hrs by Annexin V-FITC/propidium iodide staining-based flow cytometric analysis (reference value: 1.25%); type: functional; outline: as §1
[6] = Terminal half life in BALB/C nude mouse at 25 mg/kg, po; type: ADME, organism-based; conditions: in vivo, read-out: beta t1/2 (converted)
Outline: (§2)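 Mice given a single oral dose of 25 mg/kg. Plasma pharmacokinetics sampled to obtain terminal half-life and Cmax.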

[7] = Cmax in BALB/C nude mouse at 25 mg/kg, po; type: ADME, organism-based; parameters: dose 25 mg/kg, route oral; conditions: in vivo; outline: as §2
HCT-116 [8] = assay: Antitumor activity against human HCT116 cells xenografted in BALB/C nude mouse assessed as tumor growth inhibition at 25 mg/kg, po administered as single dose for 14 consecutive days measured after 30 to 33 days post implantation; type: functional, organism-based
Outline: (§3)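 Male BALB/C nude mice (18–20 g) bearing subcutaneous HCT116 right-axilla tumors; treatment started at about 100–300 mm³. Five mice per treatment, eight controls. Dosed po 25 mg/kg/day for 14 consecutive days as suspension in 0.5% carboxymethyl cellulose; controls got vehicle. Tumor volume (1/2 × length × width²) and body weight recorded every 3 days. Sacrifice day 30–33 post-implant.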

Mus musculus = assay: Toxicity in BALB/C nude mouse xenografted with human HCT116 cells assessed as change in body weight at 25 mg/kg, po administered as single dose for 14 consecutive days measured during compound dosing; type: organism-based; conditions: in vivo; outline: as §3
HCT-116 [9] = assay: Antitumor activity against human HCT116 cells xenografted in BALB/C nude mouse assessed as tumor growth inhibition at 15 mg/kg, ip bid administered for 21 consecutive days measured after 30 to 33 days post implantation relative to control; type: functional; conditions: HCT-116, ip, read-out: TGI
Outline: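 HCT116 cells implanted subcutaneously in right axilla of male BALB/C nude mice (18–20 g). Dosing began at tumor volume about 100–300 mm³; five mice per treatment, eight controls. Given ip bid for 21 consecutive days in 0.1% Tween 80 in normal saline, with vehicle controls. Caliper volume TV = 1/2 × a × b² measured every 3 days. Mice sacrificed day 30–33 post-implant; TGI calculated at end of treatment.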

Structure (SMILES)	IC50 [1] [µM]	IC50 (HepG2) [µM]	IC50 (Histone deacetylase 1) [µM]	IC50 (HCT-116 [2]) [µM]	IC50 (MDA-MB-231) [µM]	half-life [6] [h]	Cmax [7] [nM]	Activity (HCT-116 [3]) [%]	Activity (HCT-116 [4]) [%]	Activity (HCT-116 [5]) [%]	TGI (HCT-116 [8])	Activity (Mus musculus)	inhibition in vivo at 15 mg/kg (HCT-116 [9]) [%]
Nc1ccccc1NC(=O)c1ccc(NC(=O)NCc2ccc(F)nc2)cc1	> 2	13	0.28	14	91	–	–	–	–	–	–	–	–
Nc1ccccc1NC(=O)c1ccc(NC(=S)NCc2cccc(Cl)c2)cc1	> 2	2.6	0.18	5.9	92	–	–	–	–	–	–	–	–
Nc1ccccc1NC(=O)c1ccc(NC(=O)NCc2ccc(Cl)nc2)cc1	> 2	2.4	0.021	5.2	34	–	–	–	–	–	–	–	–
Nc1ccc(CNC(=O)Nc2ccc(C(=O)Nc3ccccc3N)cc2)cn1	> 2	3.1	0.33	7.3	> 100	–	–	–	–	–	–	–	–
Nc1ccccc1NC(=O)c1ccc(NC(=S)NCc2ccc(Cl)nc2)cc1	> 2	19	0.25	6.1	42	–	–	–	–	–	–	–	–
Nc1ccccc1NC(=O)c1ccc(NC(=S)NCc2nc3ccccc3[nH]2)cc1	> 2	31	0.046	22	> 100	–	–	–	–	–	–	–	–
Nc1ccccc1NC(=O)c1ccc(NC(=S)NCc2cccnc2)cc1	0.116 to 0.12	4.2	1.6	1	–	1.8	2300	–	–	–	Active	Non-Toxic	–
Nc1ccccc1NC(=O)c1ccc(NC(=S)NCc2ccc(F)nc2)cc1	> 2	5.2	0.37	10	81	–	–	–	–	–	–	–	–
Nc1cccc(CNC(=S)Nc2ccc(C(=O)Nc3ccccc3N)cc2)c1	> 2	3.3	0.22	2.8	> 100	–	–	–	–	–	–	–	–
Nc1ccccc1NC(=O)c1ccc(NC(=S)NCc2ccc3c(c2)OCO3)cc1	> 2	5.1	0.1	8.4	> 100	–	–	–	–	–	–	–	–
Nc1ccccc1NC(=O)c1ccc(NC(=S)NCc2cncc(F)c2)cc1	> 2	13	0.44	15	85	–	–	–	–	–	–	–	–
Cc1ccc(CNC(=S)Nc2ccc(C(=O)Nc3ccccc3N)cc2)cn1	> 2	11	0.26	11	63	–	–	–	–	–	–	–	–
Nc1ccccc1NC(=O)c1ccc(NC(=S)NCc2cncc(Br)c2)cc1	> 2	7.5	0.35	9.2	39	–	–	–	–	–	–	–	–
O=C(/C=C/c1cccnc1)NCCCCC1CCN(C(=O)c2ccccc2)CC1 [DAPORINAD]	–	0.89	–	1.6	1.3	–	–	–	–	–	–	–	39
Nc1ccccc1NC(=O)c1ccc(NC(=S)NCc2cccc(F)c2)cc1	> 2	2.9	0.17	5.9	74	–	–	–	–	–	–	–	–

Second part, led by results:

IC50 [1] [µM]	IC50 (HepG2) [µM]	IC50 (Histone deacetylase 1) [µM]	IC50 (HCT-116 [2]) [µM]	IC50 (MDA-MB-231) [µM]	half-life [6] [h]	Cmax [7] [nM]	Structure (SMILES)	Activity (HCT-116 [3]) [%]	Activity (HCT-116 [4]) [%]	Activity (HCT-116 [5]) [%]	TGI (HCT-116 [8])	Activity (Mus musculus)	inhibition in vivo at 15 mg/kg (HCT-116 [9]) [%]
0.23	2.7	0.62	48	> 100	–	–	Nc1ccccc1NC(=O)c1ccc(NC(=O)/C=C/c2cccnc2)cc1	–	–	–	–	–	–
> 2	10	–	10	–	–	–	CC(=O)Nc1ccc(C(=O)Nc2ccccc2N)cc1 [TACEDINALINE]	10.81	20.75	3.71	–	–	–
> 2	5.4	0.3	6.3	> 100	–	–	Nc1ccccc1NC(=O)c1ccc(NC(=S)NCc2ccccc2F)cc1	–	–	–	–	–	–
> 2	0.38	0.083	3	40	–	–	Nc1ccccc1NC(=O)c1ccc(CNC(=O)c2cc3cnccc3s2)cc1	–	–	–	–	–	–
> 2	0.56	0.67	2.4	13	–	–	Nc1ccccc1NC(=O)c1ccc(NC(=O)/C(Cl)=C(\Cl)c2cccnc2)cc1	–	–	–	–	–	–
> 2	23	0.24	18	98	–	–	Nc1ccccc1NC(=O)c1ccc(CNC(=O)c2ccc3cn[nH]c3c2)cc1	–	–	–	–	–	–
> 2	3.4	0.093	7.4	54	–	–	Nc1ccccc1NC(=O)c1ccc(CNC(=O)c2ccc3cncn3c2)cc1	–	–	–	–	–	–
0.55	5.1	0.22	9.4	> 100	–	–	Nc1ccccc1NC(=O)c1ccc(NC(=O)NCc2cccnc2)cc1	–	–	–	–	–	–
> 2	4.7	0.071	3.3	41	–	–	Nc1ccccc1NC(=O)c1ccc(CNC(=O)c2cc3ccncc3[nH]2)cc1	–	–	–	–	–	–
> 2	1.7	0.084	4	48	–	–	Nc1ccccc1NC(=O)c1ccc(CNC(=O)c2cc3cnccc3[nH]2)cc1	–	–	–	–	–	–
0.018	8.1	0.041	> 100	> 100	–	–	Nc1ccccc1NC(=O)c1ccc(Cn2cc(-c3ccc(NC(=O)NCc4cccnc4)cc3)nn2)cc1	–	–	–	–	–	–
> 2	8.8	0.3	15	> 100	–	–	Nc1ccccc1NC(=O)c1ccc(NC(=S)NCc2ccc(F)cc2)cc1	–	–	–	–	–	–
> 2	5.5	0.087	1.8	46	–	–	Nc1ccccc1NC(=O)c1ccc(CNC(=O)c2ccn3ccnc3c2)cc1	–	–	–	–	–	–
> 2	6.1	0.033	10	> 100	–	–	Nc1ccccc1NC(=O)c1ccc(CNC(=O)c2cc3cccnc3[nH]2)cc1	–	–	–	–	–	–
0.19	3.2	0.18	5.5	41	–	–	Nc1ccccc1NC(=O)c1ccc(CCn2cc(-c3cccnc3)nn2)cc1	–	–	–	–	–	–
> 2	100	3.3	100	> 100	–	–	CC(C)(C)OC(=O)Nc1ccc(CNC(=O)Nc2ccc(C(=O)Nc3ccccc3N)cc2)cn1	–	–	–	–	–	–
> 2	14	0.2	27	> 100	–	–	Nc1ccc(CNC(=S)Nc2ccc(C(=O)Nc3ccccc3N)cc2)cn1	–	–	–	–	–	–
–	5.3	> 10	41	–	–	–	O=S(=O)(c1ccc(NC(=S)NCc2cccnc2)cc1)N1CCCCC1	29.11	11.4	1.62	–	–	–
